Test results as given in publication PMC9830076 (International Journal of Nanomedicine, 2023).
Counter-ions that a name gives are not always drawn.

Molecular target: T1, MRP4 transporter (Homo sapiens, UniProt O15439)
T1 sequence (O15439 1-1325): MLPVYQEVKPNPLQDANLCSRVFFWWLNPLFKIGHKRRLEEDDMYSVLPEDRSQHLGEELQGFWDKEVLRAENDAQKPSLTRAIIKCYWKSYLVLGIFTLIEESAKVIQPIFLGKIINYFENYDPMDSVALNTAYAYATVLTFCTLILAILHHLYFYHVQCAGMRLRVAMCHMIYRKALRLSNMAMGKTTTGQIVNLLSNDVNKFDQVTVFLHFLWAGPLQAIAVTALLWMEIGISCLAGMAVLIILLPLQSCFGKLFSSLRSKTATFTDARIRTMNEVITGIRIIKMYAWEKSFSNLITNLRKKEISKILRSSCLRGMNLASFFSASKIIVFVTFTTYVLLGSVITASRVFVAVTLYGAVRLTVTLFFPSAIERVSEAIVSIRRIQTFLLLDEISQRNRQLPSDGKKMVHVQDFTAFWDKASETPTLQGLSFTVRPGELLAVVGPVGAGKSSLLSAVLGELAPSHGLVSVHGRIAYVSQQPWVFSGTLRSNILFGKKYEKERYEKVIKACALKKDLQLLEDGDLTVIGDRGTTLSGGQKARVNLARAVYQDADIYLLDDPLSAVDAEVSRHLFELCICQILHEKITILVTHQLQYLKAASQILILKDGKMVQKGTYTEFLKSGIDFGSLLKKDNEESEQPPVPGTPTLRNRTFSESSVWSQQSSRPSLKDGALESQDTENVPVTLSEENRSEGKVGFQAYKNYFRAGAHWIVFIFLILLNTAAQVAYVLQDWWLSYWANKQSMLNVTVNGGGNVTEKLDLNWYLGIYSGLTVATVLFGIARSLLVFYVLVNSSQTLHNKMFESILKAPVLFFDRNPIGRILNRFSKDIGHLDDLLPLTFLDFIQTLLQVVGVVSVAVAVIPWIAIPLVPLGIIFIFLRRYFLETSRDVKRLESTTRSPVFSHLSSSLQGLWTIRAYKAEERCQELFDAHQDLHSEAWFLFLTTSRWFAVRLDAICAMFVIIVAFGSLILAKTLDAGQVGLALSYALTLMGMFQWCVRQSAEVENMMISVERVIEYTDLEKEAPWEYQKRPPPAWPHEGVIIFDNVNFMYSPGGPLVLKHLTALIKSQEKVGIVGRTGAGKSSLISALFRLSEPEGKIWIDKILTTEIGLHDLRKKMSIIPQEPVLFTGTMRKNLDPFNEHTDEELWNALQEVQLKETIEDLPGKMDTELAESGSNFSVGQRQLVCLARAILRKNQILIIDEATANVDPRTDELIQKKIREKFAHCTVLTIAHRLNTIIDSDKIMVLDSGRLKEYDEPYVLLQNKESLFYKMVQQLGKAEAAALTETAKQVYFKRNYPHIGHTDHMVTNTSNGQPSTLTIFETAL
Test: Effect of MRP4 transporter
Assay type: cell-based
Details: Caco-2 cells, indomethacin 30 μM, 100 μM 6-MPNs or 6-MPCs, 2 h
Procedure, shortened: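 Caco-2 cells grown in 6-well plates to 90% confluency, preincubated 0.5 h at 37°C with 30 μM indomethacin (MRP4 inhibitor), PBS-washed ×3, then exposed 2 h to 100 μM test nanoparticles or crystals plus 30 μM indomethacin; controls without indomethacin. Cells PBS-washed and RIPA/1% PMSF-lysed; 6-MP in lysate by HPLC, total protein by BCA.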

Row | effect on intracellular accumulation of 6-MP | Compound
1 | increased | COc1ccc2c(c1)c(CC(=O)O)c(C)n2C(=O)c1ccc(Cl)cc1 [indomethacin]

Test system: Caco-2 cells
Test: Endocytosis and intracellular trafficking mechanism with pathway inhibitors
Assay type: cell-based
Details: 100 μM 6-MPNs, 0.5 h, intracellular 6-MP by HPLC
Procedure, shortened: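 Caco-2 cells in 12-well plates at 1×10^5 cells/mL, grown to 90% confluency, preincubated 0.5 h with inhibitors, PBS-washed ×3. Endocytosis inhibitors (MβCD, genistein, EIPA, Cyt D, CPZ, dynasore) co-incubated with 100 μM test nanoparticles or crystals, 37°C, 0.5 h. Trafficking inhibitors (BFA, monensin, Baf-A1, nocodazole) with 200 μM, 37°C, 2 h. Inhibitor levels as in preincubation; intracellular 6-MP by HPLC.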

Row | Compound | effect of endocytosis inhibitor on the internalization of 6-MPNs
2 | Methyl-beta-cyclodextrin [MβCD] | obviously reduced
3 | O=c1c(-c2ccc(O)cc2)coc2cc(O)cc(O)c12 [Genistein, genistein] | less influence
4 | CCN(c1nc(N)c(C(=O)NC(=N)N)nc1Cl)C(C)C [EIPA, ethyl-isopropyl-amiloride] | obviously reduced
5 | CN(C)CCCN1c2ccccc2Sc2ccc(Cl)cc21 [CPZ, chlorpromazine hydrochloride] | less influence
6 | O=C(N/N=C/c1ccc(O)c(O)c1)c1cc2ccccc2cc1O [Dynasore, dynasore] | obviously reduced
7 | C=C1[C@@H](C)[C@H]2[C@H](Cc3ccccc3)NC(=O)[C@]23[C@H](OC(C)=O)/C=C/[C@@](C)(O)C(=O)[C@@H](C)C/C=C/[C@H]3[C@@H]1O [Cyt D, cytochalasin D] | less influence

Same assay, conditions: 200 μM 6-MPNs, 2 h

Row | Compound | effect of intracellular transport inhibitor on the content of intracellular 6-MP
8 | CC[C@@]1([C@@H]2O[C@@H]([C@H]3O[C@@](O)(CO)[C@H](C)C[C@@H]3C)C[C@@H]2C)CC[C@H]([C@]2(C)CC[C@]3(C[C@H](O)[C@@H](C)[C@@H]([C@@H](C)[C@@H](OC)[C@H](C)C(=O)O)O3)O2)O1 [Monensin] | significantly enhanced
9 | COC(=O)Nc1nc2ccc(C(=O)c3cccs3)cc2[nH]1 [Nocodazole, nocodazole] | significantly enhanced
10 | C[C@H]1CCC/C=C/[C@@H]2C[C@H](O)C[C@H]2[C@H](O)/C=C/C(=O)O1 [Brefeldin A] | significantly enhanced
11 | CO/C1=C\C(C)=C\[C@@H](C)[C@@H](O)[C@@H](C)C/C(C)=C/C=C/[C@H](OC)[C@@H]([C@@H](C)[C@@H](O)[C@H](C)[C@@]2(O)C[C@@H](O)[C@H](C)[C@@H](C(C)C)O2)OC1=O [Bafilomycin A1] | significantly enhanced

Test system: not given
Test: not given
Details: low solubility and high permeability; cited from earlier work

Row | Compound | biopharmaceutic classification system (BCS) class
12 | Sc1ncnc2nc[nH]c12 [6-MP, 6-Mercaptopurine] | class II
